Experimental data as given in PubChem BioAssay AID504383 (The Scripps Research Institute Molecular Screening Center, 2011).
Out of some 2,500 compounds screened, about 1,200 (48%) were called active. The set was probably picked from earlier hits. This is one part of the list. Unmarked numbers belong to inactive results.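 Rule for the calls: active = mean activation above the low control average plus 3 SD, as set in the primary screen (cut at about 12% in these data); inactive = the rest.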

biological target: Troponin I, cardiac muscle (Homo sapiens) + Troponin T, cardiac muscle (Homo sapiens) + Troponin C, slow skeletal and cardiac muscles (Homo sapiens) (UniProt P19429+P45379+P63316); experiment: calcium sensitizers of cardiac thin filaments – biochemical, IANBD-TnC fluorescence, triplicate, confirmation (AID 504383); conditions: IANBD-labeled cardiac RTF, Ca2+ sensitivity fluorescence; at 7.2 µM; active compounds read high; scaled from EC20 to saturating calcium; tested at EC20 calcium, 0.472 mM;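 note: 0% = DMSO at 0.472 mM calcium and 100% = DMSO at 2.9 mM calcium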
How it was run: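 System: Labelled thin filament complex | Technique: Filament fluorescence intensity | Benchmarks: Low control EC20 calcium, high control EC100 calcium | Timing: 15 min at 25 °C | Compound dosing: One dose, 7.2 µM nominal | Probe or stimulus: Ca2+ 0.472 mM, EC20 level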

SMILES	activation
COc1cccc(S(=O)(=O)Nc2cccc(C(=O)N3CCCCCC3)c2)c1	-0.51%
O=C(N1CCOCC1)N1CCN(c2ccc(F)cc2)CC1	2.34%
Nc1c(C(=O)Nc2ccc(S(=O)(=O)N3CCCC3)cc2)sc2nc3ccc(OC(F)(F)F)cc3cc12	11.7% (active)
COc1ccc(S(=O)(=O)N2CCSC2)cc1C	2.98%
S=C1NC2=C(CCC/C2=C\c2ccccc2)C(c2ccccc2)N1 (stereo not given)	8.03%
COc1ccc2c(c1)cc(C(=O)N[C@@H](CCSC)C(=O)N1CCC[C@H]1C(=O)O)n2C	20.4% (active)
COc1ccc2c(Cl)c(C(=O)N/N=C3\CCCC(=O)C3)sc2c1	47.6% (active)
CCN(CC)c1ccc2c(c1)OC(N)=C(C#N)C2c1cccnc1 (stereo not given)	15.4% (active)
Cc1ccc(-c2nc(N)sc2CC(=O)OCC(=O)NCCC(C)C)cc1	10.3%
Nc1ccc(-c2c3ccc(=O)cc-3oc3cc(O)ccc23)cc1C(=O)O	4.67%
CCOC(=O)c1c(NC(=O)COC(=O)Cc2ccccc2[N+](=O)[O-])sc(C(=O)N(C)C)c1C	6.12%
NC(=O)NC(Cc1ccccc1)C(=O)NCC1(N2CCCCC2)CCCCC1 (stereo not given)	9.4%
COc1ccc(S(=O)(=O)N2CN(Cc3ccco3)c3nc4ccccc4nc32)cc1	127% (active)
O=C(N/N=C/c1cc([N+](=O)[O-])ccc1N1CCNCC1)c1ccc([N+](=O)[O-])cc1	19% (active)
O=C1c2ccccc2-c2onc3ccc(NCc4ccco4)c1c23	1.47%
CCCCCCCCOc1ccc(C2OC34CCCCC3C(C#N)(C#N)C2(C#N)C(=N)O4)cc1 (stereo not given)	17.2% (active)
CCC(CC)C(=O)c1c[nH]c(C(=O)N2CCN(c3ccccc3F)CC2)c1	60.8% (active)
CN1CC=C2C(C#N)=C(N)C(C#N)(C#N)C(CCc3ccccc3)C2C1 (stereo not given)	46% (active)
CN(C)c1ccc(/C=N/NC(=O)c2cnc3ccccc3c2)cc1	6.1%
CC(C)CN1CCN(Cc2cccn2-c2ccc(Cl)cn2)CC1CCO (stereo not given)	155% (active)
CCCN1C(=O)c2cccc3c(N4CCCCC4)ccc(c23)C1=O	6.04%
Cc1nn(C)c(NC(=O)c2ccccc2Cl)c1Cl	59.1% (active)
CCOC(=O)/C(=C\C=C1/Sc2ccccc2N1CC)C(C)=O	20% (active)
CCOC(=O)c1cc(-c2ccc(F)cc2)n(CCC(=O)NC2CCN(Cc3ccccc3)CC2)c1C	10.5%
CN(C)CCN(C)Cc1c2ccccc2c(CN(C)CCN(C)C)c2ccccc12	27.7% (active)
COc1ccc(N=Cc2cc3c(cc2O)OC(N)=C(C#N)C3c2ccccc2)cc1 (stereo not given)	95.8% (active)
COc1ccc2nc(C)cc(NCc3ccc(F)cc3)c2c1	10.7%
N#Cc1cc(C(=O)c2cc(F)ccc2O)cn(-c2nccs2)c1=O	9.61%
CC1CC(C)CN(C(=O)COC(=O)CCc2nc3ccccc3c(=O)[nH]2)C1 (stereo not given)	8.84%
CCOC(=O)/C(C#N)=N\Nc1cc(Cl)ccc1OC	6.36%
